Converted amounts (≈) assume the structure as drawn.
How the values were obtained:
Assay type in all cases: functional
Enterococcus faecalis = test: Antibacterial activity against vancomycin-susceptible Enterococcus faecalis ATCC 29212 assessed as zone of inhibition by disc diffusion method
Enterobacter cloacae = test: Antibacterial activity against Enterobacter cloacae ATCC 23355 assessed as zone of inhibition by disc diffusion method
Acinetobacter baumannii [1] = test: Antibacterial activity against Acinetobacter baumannii ATCC 19606 assessed as zone of inhibition by disc diffusion method
Staphylococcus aureus [2] = test: Antibacterial activity against methicillin-susceptible Staphylococcus aureus ATCC 25923 assessed as zone of inhibition by disc diffusion method
[3] = system: Staphylococcus epidermidis; test: Antibacterial activity against Staphylococcus epidermidis ATCC 14990 assessed as zone of inhibition by disc diffusion method
Pseudomonas aeruginosa = test: Antibacterial activity against Pseudomonas aeruginosa ATCC 15422 assessed as zone of inhibition by disc diffusion method
Staphylococcus aureus [4] = test: Antibacterial activity against vancomycin-intermediate resistant Staphylococcus aureus Mu50 ATCC 700699 assessed as zone of inhibition by disc diffusion method
Enterococcus faecium = test: Antibacterial activity against vancomycin-resistant Enterococcus faecium ATCC 700221 assessed as zone of inhibition by disc diffusion method
Staphylococcus aureus [5] = test: Antibacterial activity against vancomycin-resistant Staphylococcus aureus HIP11714 assessed as zone of inhibition by disc diffusion method
Staphylococcus aureus [6] = test: Antibacterial activity against heterogeneous vancomycin-intermediate resistant Staphylococcus aureus Mu3 ATCC 700698 assessed as zone of inhibition by disc diffusion method
Acinetobacter baumannii [7] = test: Antibacterial activity against multidrug-resistant Acinetobacter baumannii BAA 1605 assessed as zone of inhibition by disc diffusion method
Staphylococcus aureus [8] = test: Antibacterial activity against hospital acquired methicillin-resistant Staphylococcus aureus ATCC 43300 assessed as zone of inhibition by disc diffusion method
Bacillus anthracis = test: Antibacterial activity against Bacillus anthracis Sterne 34F2 assessed as zone of inhibition by disc diffusion method
Escherichia coli = test: Antibacterial activity against beta-lactam resistant Escherichia coli BAA 2326 assessed as zone of inhibition by disc diffusion method
Klebsiella pneumoniae = test: Antibacterial activity against multidrug-resistant Klebsiella pneumoniae ATCC 700603 assessed as zone of inhibition by disc diffusion method
Staphylococcus aureus [9] = test: Antibacterial activity against community acquired methicillin-resistant Staphylococcus aureus BAA 1747 assessed as zone of inhibition by disc diffusion method
Staphylococcus aureus [10] = test: Antibacterial activity against methicillin-susceptible Staphylococcus aureus ATCC 25923 assessed as bacterial growth inhibition incubated for 20 hrs by broth dilution method
Outline: (§1)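 Broth microdilution: 0.5 McFarland suspension from an overnight culture, diluted 1:100 in cation-adjusted Mueller Hinton broth (CAMHB), given serial dilutions of test agent for 20 h at 37 °C. MIC is the lowest concentration with no visible growth.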

Staphylococcus aureus [11] = test: Antibacterial activity against vancomycin-intermediate Staphylococcus aureus clinical isolate 12 assessed as bacterial growth inhibition after 20 hrs by broth microdilution assay; outline: as §1
Staphylococcus aureus [12] = test: Antibacterial activity against vancomycin-intermediate resistant Staphylococcus aureus Mu50 ATCC 700699 assessed as bacterial growth inhibition incubated for 20 hrs by broth dilution method; outline: as §1
Staphylococcus aureus [13] = test: Antibacterial activity against vancomycin-resistant Staphylococcus aureus clinical isolate 10 assessed as bacterial growth inhibition after 20 hrs by broth microdilution assay; outline: as §1
Staphylococcus aureus [14] = test: Antibacterial activity against vancomycin-resistant Staphylococcus aureus HIP11714 assessed as inhibition of bacterial growth incubated for 20 hrs by broth microdilution method; conditions: HIP11714, 20 h; outline: as §1
Staphylococcus aureus [15] = test: Antibacterial activity against linezolid-resistant Staphylococcus aureus assessed as bacterial growth inhibition incubated for 20 hrs by broth dilution method; outline: as §1
Staphylococcus aureus [16] = test: Antibacterial activity against heterogeneous vancomycin-intermediate Staphylococcus aureus Mu3 ATCC 700698 assessed as bacterial growth inhibition incubated for 20 hrs by broth dilution method; outline: as §1
Staphylococcus aureus [17] = test: Antibacterial activity against methicillin-resistant Staphylococcus aureus ATCC 43300 assessed as bacterial growth inhibition incubated for 20 hrs by broth dilution method; outline: as §1

Row | SMILES | diameter of the inhibition zone (DIZ) (Enterococcus faecalis) | diameter of the inhibition zone (DIZ) (Enterobacter cloacae) | diameter of the inhibition zone (DIZ) (Acinetobacter baumannii [1]) | diameter of the inhibition zone (DIZ) (Staphylococcus aureus [2]) | diameter of the inhibition zone (DIZ) [3] | diameter of the inhibition zone (DIZ) (Pseudomonas aeruginosa) | diameter of the inhibition zone (DIZ) (Staphylococcus aureus [4]) | diameter of the inhibition zone (DIZ) (Enterococcus faecium) | diameter of the inhibition zone (DIZ) (Staphylococcus aureus [5]) | diameter of the inhibition zone (DIZ) (Staphylococcus aureus [6]) | diameter of the inhibition zone (DIZ) (Acinetobacter baumannii [7]) | diameter of the inhibition zone (DIZ) (Staphylococcus aureus [8]) | diameter of the inhibition zone (DIZ) (Bacillus anthracis) | diameter of the inhibition zone (DIZ) (Escherichia coli) | diameter of the inhibition zone (DIZ) (Klebsiella pneumoniae) | diameter of the inhibition zone (DIZ) (Staphylococcus aureus [9]) | also measured
1 | c1ccc(CSSc2ccccn2)cc1 | 14 mm | 0 mm | 9 mm | 26 mm | 38 mm | 0 mm | 23 mm | 14 mm | 30 mm | 19 mm | 0 mm | 28 mm | 38 mm | 0 mm | 0 mm | 20 mm | 
2 | CCCCCSSc1ccccn1 | 23 mm | 8 mm | 0 mm | 32 mm | >50 mm | 0 mm | 24 mm | 24 mm | 22 mm | 27 mm | 0 mm | 21 mm | >50 mm | 0 mm | 0 mm | 22 mm | MIC (Staphylococcus aureus [10]): 50 µM (≈ 10.7 µg/mL); MIC50 (Staphylococcus aureus [11]): 50 µM (≈ 10.7 µg/mL); MIC90 (Staphylococcus aureus [11]): 50 µM (≈ 10.7 µg/mL); MIC (Staphylococcus aureus [12]): 50 µM (≈ 10.7 µg/mL); MIC50 (Staphylococcus aureus [13]): 50 µM (≈ 10.7 µg/mL); MIC90 (Staphylococcus aureus [13]): 50 µM (≈ 10.7 µg/mL); MIC (Staphylococcus aureus [14]): > 50 µM; MIC (Staphylococcus aureus [15]): > 50 µM; MIC (Staphylococcus aureus [16]): 50 µM (≈ 10.7 µg/mL); MIC (Staphylococcus aureus [17]): 50 µM (≈ 10.7 µg/mL)
3 | CCCCSSc1ccccn1 | 15 mm | 9 mm | 0 mm | 0 mm | 22 mm | 0 mm | 0 mm | 0 mm | 0 mm | 0 mm | 0 mm | 0 mm | 48 mm | 0 mm | 0 mm | 0 mm | 

— ChEMBL document CHEMBL4715813, “Allicin-inspired pyridyl disulfides as antimicrobial agents for multidrug-resistant Staphylococcus aureus” (Eur J Med Chem, 2018)
